Assay results taken from ChEMBL document CHEMBL4004784, “Antioxidant Hydroanthraquinones from the Marine Algal-Derived Endophytic Fungus Talaromyces islandicus EN-501” (J Nat Prod, 2017).
Values after ≈ are worked out from the molar mass of the structure shown. Active and inactive are the calls of the source. The rule behind the calls is not given here.

What was measured:
[1] = test system: Staphylococcus aureus; test: Antimicrobial activity against Staphylococcus aureus EMBLC-2 by XTT assay; assay type: functional
Method in brief: (§1)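 Microplate assay on bacterial strains supplied by the Institute of Oceanology, Chinese Academy of Sciences, with chloramphenicol as the positive control.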

[2] = Antioxidant activity assessed as ABTS radical scavenging activity; assay type: functional
Method in brief: (§2)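 Radical scavenging of pure compounds against DPPH and ABTS radicals, run by previously published methods and reported as IC50 in μM. Positive controls were BHT for DPPH and ascorbic acid for ABTS.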

[3] = test system: Edwardsiella tarda; test: Antimicrobial activity against Edwardsiella tarda QDIO-2 by XTT assay; assay type: functional; method in brief: as §1
[4] = test system: Escherichia coli; test: Antimicrobial activity against Escherichia coli EMBLC-1 by XTT assay; assay type: functional; method in brief: as §1
[5] = Cytotoxicity against human A2780cis cells after 72 hrs by MTT assay; assay type: functional, cell-based
[6] = Antioxidant activity assessed as DPPH radical scavenging activity; assay type: functional; method in brief: as §2
[7] = test system: A2780; test: Cytotoxicity against human A2780 cells after 72 hrs by MTT assay; assay type: functional, cell-based; settings: A2780, 72 h
[8] = test system: A2780cis; test: Cytotoxicity against human A2780cis cells at 100 uM after 72 hrs by MTT assay; assay type: functional, cell-based
[9] = test system: A2780; test: Cytotoxicity against human A2780 cells at 100 uM after 72 hrs by MTT assay; assay type: functional, cell-based

Structure (SMILES)	MIC [1]	IC50 [2]	MIC [3]	MIC [4]	IC50 [6]	IC50 [5]	IC50 [7]	Activity [8]	Activity [9]
CO[C@@H]1c2c(O)cc(C)c(O)c2C(=O)[C@@H]2C[C@H](O)C[C@H](O)[C@@H]12	8 mg/L (≈ 25.9 µM)	24 µM	inactive	inactive	30 µM	> 10 µM	> 10 µM		
O=C1O[C@H]([C@@H](O)CO)C(O)=C1O [ASCORBIC ACID]		16 µM							
O=C(N[C@H](CO)[C@H](O)c1ccc([N+](=O)[O-])cc1)C(Cl)Cl [CHLORAMPHENICOL]	2 mg/L (≈ 6.19 µM)		2 mg/L (≈ 6.19 µM)	4 mg/L (≈ 12.4 µM)					
Cc1cc(C(C)(C)C)c(O)c(C(C)(C)C)c1 [BUTYLATED HYDROXYTOLUENE]					61 µM				

Further lines, with some results ahead:

MIC [1]	IC50 [2]	MIC [3]	MIC [4]	IC50 [6]	Structure (SMILES)	IC50 [5]	IC50 [7]	Activity [8]	Activity [9]
4 mg/L (≈ 14.4 µM)	8.3 µM	inactive	64 mg/L (≈ 230 µM)	12 µM	Cc1cc(O)c2c(c1O)[C@H](O)[C@H]1C[C@@H](O)CC[C@@H]1C2=O	> 10 µM	> 10 µM		
4 mg/L (≈ 13.6 µM)	31 µM	64 mg/L (≈ 217 µM)	32 mg/L (≈ 109 µM)	52 µM	Cc1cc(O)c2c(c1O)[C@H](O)[C@H]1C[C@@H](O)C[C@H](O)[C@@H]1C2=O	> 10 µM	> 10 µM		
2 mg/L (≈ 6.8 µM)	19 µM	32 mg/L (≈ 109 µM)	16 mg/L (≈ 54.4 µM)	31 µM	O=C1c2c(O)cc(CO)c(O)c2[C@H](O)[C@H]2C[C@@H](O)CC[C@H]12			Active	Active
4 mg/L (≈ 13.6 µM)	34 µM	64 mg/L (≈ 217 µM)	32 mg/L (≈ 109 µM)	42 µM	Cc1cc(O)c2c(c1O)[C@H](O)[C@H]1C[C@@H](O)C[C@@H](O)[C@@H]1C2=O	> 10 µM	> 10 µM		
